For assay [1], the target named is Thymidylate synthase (Escherichia coli) (UniProt C3SWJ7). The experiment in a line: Percent inhibition of Thymidylate synthase in Escherichia coli. Particulars: concentration not given here.
Assay [2] has as its system Squamous carcinoma cell line. The experiment in a line: Growth inhibition of the FaDu Human Squamous Cell carcinoma cell line. It counts as functional, cell-based.
Assay [3] concerns the target T1, Bifunctional dihydrofolate reductase-thymidylate synthase (Toxoplasma gondii, UniProt Q07422).
T1 sequence (Q07422 whole entry): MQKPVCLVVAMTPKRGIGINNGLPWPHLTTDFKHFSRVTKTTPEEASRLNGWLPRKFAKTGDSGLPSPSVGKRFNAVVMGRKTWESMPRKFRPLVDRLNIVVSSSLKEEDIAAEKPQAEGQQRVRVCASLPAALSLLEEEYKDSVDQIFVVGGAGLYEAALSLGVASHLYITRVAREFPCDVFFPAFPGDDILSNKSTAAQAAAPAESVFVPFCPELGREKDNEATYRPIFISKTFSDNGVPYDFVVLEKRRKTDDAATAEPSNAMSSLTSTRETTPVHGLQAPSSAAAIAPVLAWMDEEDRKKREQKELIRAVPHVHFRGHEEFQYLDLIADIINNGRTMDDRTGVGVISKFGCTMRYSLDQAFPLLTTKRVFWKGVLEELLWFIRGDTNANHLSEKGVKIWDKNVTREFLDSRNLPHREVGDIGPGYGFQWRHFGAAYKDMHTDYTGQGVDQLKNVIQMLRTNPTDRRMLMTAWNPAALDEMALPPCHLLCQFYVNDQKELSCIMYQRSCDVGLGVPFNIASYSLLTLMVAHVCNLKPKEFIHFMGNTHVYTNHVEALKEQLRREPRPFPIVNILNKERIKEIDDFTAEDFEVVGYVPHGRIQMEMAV
The experiment in a line: The inhibitory concentration of compound against Dihydrofolate reductases on Toxoplasma gondii. Put shortly:
(§1)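 Run at 37 °C with 90 µM dihydrofolic acid as substrate and 119 µM NADPH as cofactor, in the presence of 150 mM KCl.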

The target in assay [4] is T2, Dihydrofolate reductase (Rattus norvegicus, UniProt Q920D2).
T2 sequence (Q920D2 whole entry): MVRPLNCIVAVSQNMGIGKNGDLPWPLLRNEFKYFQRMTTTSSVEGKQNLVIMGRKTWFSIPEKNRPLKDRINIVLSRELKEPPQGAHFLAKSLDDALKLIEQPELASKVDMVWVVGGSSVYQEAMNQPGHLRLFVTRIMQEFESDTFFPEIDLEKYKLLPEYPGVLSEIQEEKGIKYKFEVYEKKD
The experiment in a line: The inhibitory concentration of compound against Dihydrofolate reductases on rat liver. Put shortly:
as §1

In assay [5] the target is T3, Thymidylate synthase (Lactobacillus casei, UniProt P00469).
T3 sequence (P00469 whole entry): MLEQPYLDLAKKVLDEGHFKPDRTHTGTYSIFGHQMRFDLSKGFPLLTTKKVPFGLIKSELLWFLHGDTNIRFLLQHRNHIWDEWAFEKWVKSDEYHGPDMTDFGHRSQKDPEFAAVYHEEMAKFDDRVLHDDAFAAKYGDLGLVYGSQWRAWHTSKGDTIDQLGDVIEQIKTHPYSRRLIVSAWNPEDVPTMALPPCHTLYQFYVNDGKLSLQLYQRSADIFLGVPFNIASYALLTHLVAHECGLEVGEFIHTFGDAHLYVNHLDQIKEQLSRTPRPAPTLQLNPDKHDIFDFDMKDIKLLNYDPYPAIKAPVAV
The experiment in a line: The inhibitory concentration of compound was evaluated on Lactobacillus casei Thymidylate synthase. On the set-up: species or system Lacticaseibacillus casei.

For assay [6], the target named is Thymidylate synthase (Escherichia coli, UniProt C3SWJ7). In words: The inhibitory concentration of compound was evaluated on Escherichia coli Thymidylate synthase.
Sequence of Thymidylate synthase (Escherichia coli, UniProt C3SWJ7) (C3SWJ7 whole entry): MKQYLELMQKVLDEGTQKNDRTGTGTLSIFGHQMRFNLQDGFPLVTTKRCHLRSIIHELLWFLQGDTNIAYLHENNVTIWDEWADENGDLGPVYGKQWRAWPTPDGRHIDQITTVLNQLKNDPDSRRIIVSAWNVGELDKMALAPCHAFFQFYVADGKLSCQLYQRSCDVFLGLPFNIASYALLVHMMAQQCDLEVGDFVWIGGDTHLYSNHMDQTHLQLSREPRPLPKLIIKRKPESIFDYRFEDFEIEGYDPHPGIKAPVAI
For assay [7], the target named is Thymidylate synthase (Homo sapiens, UniProt P04818). The experiment in a line: The inhibitory concentration of compound was evaluated on Human Thymidylate synthase.
Sequence of Thymidylate synthase (Homo sapiens, UniProt P04818) (P04818 whole entry): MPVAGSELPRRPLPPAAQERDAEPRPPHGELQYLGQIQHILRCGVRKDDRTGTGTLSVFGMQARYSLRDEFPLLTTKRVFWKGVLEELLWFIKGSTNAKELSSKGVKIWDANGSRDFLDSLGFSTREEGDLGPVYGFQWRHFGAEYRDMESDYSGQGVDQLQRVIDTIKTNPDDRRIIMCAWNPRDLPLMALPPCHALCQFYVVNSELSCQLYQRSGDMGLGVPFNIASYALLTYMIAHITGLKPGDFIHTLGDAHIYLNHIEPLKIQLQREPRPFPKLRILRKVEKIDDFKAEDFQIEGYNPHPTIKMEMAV
Assay [8] has as its target T4, Thymidylate synthase (Lactobacillus casei) (UniProt P00469).
T4 sequence (whole entry): T3 sequence (P00469 whole entry)
In words: Percent inhibition of Thymidylate synthase in Lactobacillus casei. Particulars: Lacticaseibacillus casei; concentration not given here.

Assay [9] addresses T2, Dihydrofolate reductase. In words: The inhibitory concentration of compound against Dihydrofolate reductases on rat liver (rl). It counts as tissue-based. The essentials:
as §1

Where only a bound is given, the exact number is not on record here.

Sequence of Thymidylate synthase (Escherichia coli) (C3SWJ7 1-264): as the sequence (C3SWJ7 whole entry) above

The term inhibition denotes the share of the control response that was lost under treatment. Low values mean a response near the control, high ones a response far below the control. In general, EC50 refers to the midpoint of the concentration-response curve. A lower EC50 goes with greater potency. In assay [1], `COc1ccc(Sc2c(C)[nH]c3nc(N)nc(O)c23)cc1OC` displayed an inhibition of 30%. The EC50 in assay [2] was > 10 µM.

A word on the IC50: it is the midpoint of a concentration-inhibition curve. Regarding `COc1ccc(Sc2c(C)[nH]c3nc(N)[nH]c(=O)c23)cc1OC`, the IC50 in assay [3] was 20 µM; in assay [4], > 0.021 mM.

Turning to `Cc1[nH]c2nc(N)[nH]c(=O)c2c1Sc1ccc2ccccc2c1`, the IC50 in assay [5] is > 25 µM; in assay [6], > 25 µM; in assay [7] it was 2000 nM.

In the case of `Cc1[nH]c2nc(N)[nH]c(=O)c2c1Sc1ccc(Cl)c(Cl)c1`, the IC50 in assay [3] is 11.7 µM; in [4], > 0.02 mM.

Turning to `Cc1[nH]c2nc(N)nc(O)c2c1Sc1ccc2ccccc2c1`, the inhibition in assay [1] came to 36%; in [8], 32%.

Regarding `Cc1[nH]c2nc(N)nc(O)c2c1Sc1ccc(Cl)cc1`, the IC50 in assay [9] was determined as 24.6 µM; in [3], 3.1 µM. This compound also came in with an EC50 in assay [2] of 6.7 µM.

With `Cc1[nH]c2nc(N)[nH]c(=O)c2c1Sc1ccc([N+](=O)[O-])cc1`, the IC50 was determined as 244 µM in assay [3] and 7.47 mM in assay [4]. This compound had an EC50 in assay [2] of 1.5 µM.

With `CN(Cc1ccc(S(=O)(=O)N2CCOCC2)cc1)c1ccc2c3c(cccc13)C(N)=N2`, it took 1 µM to reach a half-maximal effect in assay [2] (EC50). In other words, the single-digit micromolar range.

For `Cc1[nH]c2nc(N)nc(O)c2c1Sc1ccncc1`, the IC50 in [5] was 100 µM; in assay [6], > 29 µM; in assay [7], 340 nM.

For the compound `Cc1[nH]c2nc(N)nc(O)c2c1Sc1ccccc1`, the inhibition in [1] is 30%. Besides, the EC50 in assay [2] was > 10 µM. Moreover, the IC50 is > 30 µM in [5], > 30 µM in assay [6] and 30000 nM in assay [7].

For the origin of these results see ChEMBL document CHEMBL1129396, “2-amino-4-oxo-5-substituted-pyrrolo[2,3-d]pyrimidines as nonclassical antifolate inhibitors of thymidylate synthase” (J Med Chem, 1996).
